Assay results published in ChEMBL document CHEMBL4825779, “Sulfur Analogues of Tyrosine in the Development of Triazene Hybrid Compounds: A New Strategy against Melanoma” (ACS Med Chem Lett, 2021).

T1: Tyrosinase (Agaricus bisporus, UniProt O42713)
T1 sequence (O42713 whole entry): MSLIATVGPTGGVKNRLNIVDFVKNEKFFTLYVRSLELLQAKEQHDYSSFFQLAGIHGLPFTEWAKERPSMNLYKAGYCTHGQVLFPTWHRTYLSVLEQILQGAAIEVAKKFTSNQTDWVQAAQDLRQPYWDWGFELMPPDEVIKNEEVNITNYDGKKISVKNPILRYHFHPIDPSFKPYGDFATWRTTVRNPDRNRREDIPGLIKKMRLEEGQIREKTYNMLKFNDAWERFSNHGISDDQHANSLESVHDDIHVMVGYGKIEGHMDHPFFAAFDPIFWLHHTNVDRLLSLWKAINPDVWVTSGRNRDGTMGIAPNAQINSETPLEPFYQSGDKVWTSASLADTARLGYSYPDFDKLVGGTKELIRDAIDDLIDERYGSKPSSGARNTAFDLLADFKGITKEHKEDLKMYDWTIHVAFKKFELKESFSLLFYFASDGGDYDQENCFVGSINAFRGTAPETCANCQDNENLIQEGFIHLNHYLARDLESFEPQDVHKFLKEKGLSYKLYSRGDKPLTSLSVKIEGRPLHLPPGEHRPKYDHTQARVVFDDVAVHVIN

B1: Tyrosinase (Agaricus bisporus) (protein)
chain: T1 sequence (O42713 whole entry)

Assays:
[1] = Cytotoxicity against human MNT-1 cells assessed as reduction in cell viability incubated for 72 hrs by MTS assay; format: functional, cell-based; conditions: MNT-1, 72 h
Outline: (§1)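 Cell lines: MNT-1 and A375 (human melanoma), B16F10 (murine melanoma) and HaCaT (human keratinocytes). Compounds incubated with cells for 72 h; IC50 reported in μM.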

[2] = test system: A-375; assay: Cytotoxicity against human A-375 cells assessed as reduction in cell viability incubated for 72 hrs by MTS assay; format: functional, cell-based; conditions: A-375, 72 h; outline: as §1
[3] = test system: HaCaT; assay: Cytotoxicity against human HaCaT cells assessed as reduction in cell viability incubated for 72 hrs by MTS assay; format: cell-based; outline: as §1
[4] = test system: B16-F10; assay: Cytotoxicity against mouse B16-F10 cells assessed as reduction in cell viability incubated for 72 hrs by MTS assay; format: functional, cell-based; conditions: B16-F10, 72 h; outline: as §1
[5] = target: T1, Tyrosinase; assay: Substrate activity at mushroom tyrosinase assessed as half-life of the compound by HPLC analysis; format: ADME
Outline: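 Incubated with mushroom tyrosinase at 100 units/mL. Reaction followed by HPLC to derive substrate half-life (min).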

[6] = Half life in 80% human plasma by HPLC analysis; format: ADME, cell-free
Outline: (§2)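 Stability run at 37 °C in PBS pH 7.4 or 80% human plasma. HPLC followed loss of parent and appearance of hydrolysis products over at least 3 half-lives. Decay fitted pseudo-first-order: kobs taken as the slope of ln(concentration) vs time, and t1/2 calculated from kobs.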

[7] = Toxicity in BALB/c mouse assessed as kidney tissue index at 12 mg/kg, iv administered 3 times for 1 week and measured at 2 days post-last injection (reference value: 13 +/-1); format: organism-based; conditions: in vivo, 216 h, time 9 day
[8] = Toxicity in BALB/c mouse assessed as heart tissue index at 12 mg/kg, iv administered 3 times for 1 week and measured at 2 days post-last injection (reference value: 7 +/-1); format: organism-based; conditions: in vivo, 216 h, time 9 day
[9] = Half life of the compound in PBS buffer at pH 7.4 by HPLC analysis; format: physicochemical; outline: as §2
[10] = Toxicity in BALB/c mouse assessed as lung tissue index at 12 mg/kg, iv administered 3 times for 1 week and measured at 2 days post-last injection (reference value: 8 +/-1); format: organism-based; conditions: in vivo, 216 h, time 9 day
[11] = Selectivity index, ratio of IC50 for human HaCaT cells to IC50 for human cells by MTS assay
[12] = Toxicity in BALB/c mouse assessed as liver tissue index at 12 mg/kg, iv administered 3 times for 1 week and measured at 2 days post-last injection (reference value: 22 +/-1); format: organism-based; conditions: in vivo, 216 h, time 9 day
[13] = Selectivity index, ratio of IC50 for human HaCaT cells to IC50 for human MNT-1 cells by MTS assay
[14] = Hepatotoxicity in BALB/c mouse assessed as gamma-GT level in plasma at 12 mg/kg, iv administered 3 times for 1 week and measured at 2 days post-last injection (reference value: 47 +/-9 U/L); format: toxicity, organism-based; conditions: in vivo, 216 h, time 9 day
Outline: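 BALB/c mice dosed intravenously at 12 mg/kg, 3 times per week for 1 week. Vehicle: PBS plus Cremophor (5% p/v); controls received vehicle only. Behaviour checked daily. Animals killed 2 days after the last injection; blood collected for γ-GT, and organs weighed for tissue index.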

[15] = 1-Octanol/phosphate buffer apparent partition coefficient, logP of the compound measured after 30 mins by HPLC analysis; format: physicochemical
[16] = Haemolytic activity against human erythrocytes at 0.2 to 400 uM after 1 hr; format: ADME, cell-based, Erythrocyte; conditions: dose 0.2-400 µM, read-out: Activity
Outline: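 Human red blood cells exposed to compound at 0.2 to 400 μM for 1 h at 37 °C. Read-out: percentage hemolysis.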

[17] = Toxicity in BALB/c mouse assessed as spleen tissue index at 12 mg/kg, iv administered 3 times for 1 week and measured at 2 days post-last injection (reference value: 6 +/-1); format: organism-based; conditions: in vivo, 216 h, time 9 day
[18] = Selectivity index, ratio of IC50 for human HaCaT cells to IC50 for mouse B16-F10 cells by MTS assay; format: toxicity; conditions: HaCaT cells and B16-F10 cells, read-out: Ratio IC50
Outline: (§3)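 Human HaCaT keratinocytes and the melanoma line (human A375 or murine B16F10) were each incubated with compound for 72 h, and IC50 was determined in each line. Selectivity index is HaCaT IC50 divided by melanoma-line IC50.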

[19] = Selectivity index, ratio of IC50 for human HaCaT cells to IC50 for human A-375 cells by MTS assay; outline: as §3
[20] = Hepatotoxicity in rat liver microsomes assessed as GSH depletion measured after 180 mins by Ellman's method; format: toxicity, Microsome; conditions: 3 h
[21] = Drug metabolism in rat liver microsomes assessed as CYP450-mediated o-quinone formation measured after 3 hrs by HPLC analysis; format: ADME, Microsome
[22] = target: T1, Tyrosinase; assay: Drug metabolism assessed as mushroom tyrosinase-mediated drug oxidation by measuring dihydroxylated metabolite formation with m/z 410 by mass spectrometry; format: ADME
[23] = target: T1, Tyrosinase; assay: Drug metabolism assessed as mushroom tyrosinase-mediated drug oxidation by measuring dihydroxylated metabolite formation with m/z 408 by mass spectrometry; format: ADME
[24] = target: T1, Tyrosinase; assay: Drug metabolism assessed as mushroom tyrosinase-mediated drug oxidation by measuring compound 18c formation measured after 0.5 to 4 mins by HPLC analysis; format: ADME; conditions: time 0.5-4 min
[25] = target: T1, Tyrosinase; assay: Drug metabolism assessed as mushroom tyrosinase-mediated drug oxidation by measuring 3-(4-cyanophenyl)-N-(2-(3,4-dioxocyclohexa-1,5-dienylthio)ethyl)-1-methyltriaz-2-ene-1-carboxamide formation measured after 2 hrs by HPLC analysis; format: ADME
[26] = target: T1, Tyrosinase; assay: Drug metabolism assessed as mushroom tyrosinase-mediated drug oxidation by measuring dihydroxylated metabolite formation with m/z 344 by mass spectrometry; format: ADME
[27] = substrate: CN(/N=N/c1ccc(C#N)cc1)C(=O)NCCSc1ccc(O)cc1; assay: (§4) Substrate activity at mushroom tyrosinase assessed as Km by Michaelis-Menten based analysis; format: ADME, Agaricus bisporus
[28] = substrate: Cc1ccc(/N=N/N(C)C(=O)NCCSc2ccc(O)cc2)cc1; assay: as §4; format: ADME, Agaricus bisporus
[29] = substrate: CCOC(=O)c1ccc(/N=N/N(C)C(=O)NCCSc2ccc(O)cc2)cc1; assay: as §4; format: ADME, Agaricus bisporus

| Molecule | IC50 [1] [µM] | IC50 [2] [µM] | IC50 [3] [µM] | IC50 [4] [µM] | half-life [5] [min] | half-life [6] [h] | half-life [9] [h] | Ratio IC50 [13] | selectivity ratio [18] | Ratio IC50 [19] | also measured |
| --- | --- | --- | --- | --- | --- | --- | --- | --- | --- | --- | --- |
| Cn1nnc2c(C(N)=O)ncn2c1=O [TEMOZOLOMIDE] | > 75 | > 75 | > 75 | > 75 | – | – | – | – | – | – | – |
| CCOC(=O)c1ccc(/N=N/N(C)C(=O)NCCSc2ccc(O)cc2)cc1 | 49.4 | 43.8 | > 100 | 51 | 3.7 | 30.5 | > 240 | 2 | 2 | – | Activity_index [7]: 13; Activity_index [8]: 7; Activity_index [10]: 8; Ratio IC50 [11]: 2; Activity_index [12]: 22; Activity [14]: 57 U/L; logD at 0.5 h [15]: 4.08; hemolysis at 1 h, up to 400 µM [16]: < 1%; Activity_index [17]: 6 |
| CC(=O)c1ccc(/N=N/N(C)C(=O)CCSc2ccc(O)cc2)cc1 | > 75 | > 75 | – | > 75 | – | 4.9 | 139 | 2 | 2 | 2 | – |
| CN(/N=N/c1ccc(Br)cc1)C(=O)NCCSc1ccc(O)cc1 | > 75 | – | > 150 | > 75 | 0.5 | 105 | > 240 | 2 | 2 | – | Ratio IC50 [11]: 2; logD at 0.5 h [15]: 3.95; Activity [20]: Non-Toxic; Drug metabolism [21]: Metabolite_Notdetected |
| CN(/N=N/c1ccc(Br)cc1)C(=O)CCSc1ccc(O)cc1 | > 75 | 55 | – | > 75 | 2.1 | 8.3 | 106 | 2 | 2 | 2 | Drug metabolism [22]: Metabolite_Detected; Drug metabolism [23]: Metabolite_Detected |
| CN=NNc1ccc(C(C)=O)cc1 | > 75 | – | > 130 | > 75 | – | – | – | – | – | – | – |
| CCOC(=O)c1ccc(/N=N/N(C)C(=O)CCSc2ccc(O)cc2)cc1 | > 75 | 61 | – | > 75 | – | 6.57 | 130 | 2 | 2 | 2 | – |
| CC(=O)c1ccc(/N=N/N(C)C(=O)NCCSc2ccc(O)cc2)cc1 | > 75 | – | > 150 | > 75 | 1 | 61.6 | > 240 | 2 | 2 | – | Ratio IC50 [11]: 2; logD at 0.5 h [15]: 3.44 |
| Cc1ccc(/N=N/N(C)C(=O)NCCSc2ccc(O)cc2)cc1 | 74.1 | – | > 130 | 78.3 | 1.9 | 88.5 | > 240 | 2 | 2 | – | Ratio IC50 [11]: 2; logD at 0.5 h [15]: 4.21 |
| CN=NNc1ccc(C#N)cc1 | > 60 | – | > 60 | > 60 | – | – | – | – | – | – | – |
| CN(/N=N/c1ccc(C#N)cc1)C(=O)CCSc1ccc(O)cc1 | > 75 | > 75 | – | > 75 | – | 2.99 | 86.4 | 2 | 2 | 2 | – |
| CN/N=N/c1ccc(Br)cc1 | > 60 | – | > 60 | > 60 | – | – | – | – | – | – | – |
| CN(/N=N/c1ccc(Cl)cc1)C(=O)CCSc1ccc(O)cc1 | – | > 75 | > 75 | > 75 | – | – | – | 2 | 2 | 2 | – |
| CN(/N=N/c1ccc(C#N)cc1)C(=O)NCCSc1ccc(O)cc1 | > 75 | – | > 150 | > 75 | 0.5 | 74 | > 240 | 2 | 2 | – | Ratio IC50 [11]: 2; Drug metabolism [24]: Metabolite_Detected; logD at 0.5 h [15]: 3.49; Drug metabolism [25]: Metabolite_Notdetected |
| Cc1ccc(/N=N/N(C)C(=O)CCSc2ccc(O)cc2)cc1 | – | 47 | 45.8 | > 75 | 2.3 | 8.7 | 101 | 2 | 2 | <1 | Drug metabolism [26]: Metabolite_Detected |
| CCOC(=O)c1ccc(/N=N/NC)cc1 | > 60 | – | > 60 | > 60 | – | – | – | – | – | – | – |
| NCCSc1ccc(O)cc1 | 42.8 | – | > 125 | > 75 | – | – | – | >=3 | – | – | – |
| B1 | – | – | – | – | – | – | – | – | – | – | Km [27]: 64 µM; Km [28]: 64 µM; Km [29]: 64 µM |
